Test results as given in ChEMBL document CHEMBL1123791, “3'-substituted 2',3'-dideoxynucleoside analogues as potential anti-HIV (HTLV-III/LAV) agents” (J Med Chem, 1987).

Experiments:
MT4 [1] = assay: Protection was determined by evaluation of cluster morphology and reclustering properties in […] at 0.008 uM concentration.; format: functional, Homo sapiens
ATH-8 cell line [2] = assay: Required dose to reduce viability of normal uninfected ATH8 cells.; format: functional; conditions: Homo sapiens, read-out: ID50 (the source's name)
ATH-8 cell line [3] = assay: Protection of ATH8 cells against the cytopathic effect of HIV.; format: functional; conditions: Homo sapiens, read-out: ED50 (the source's name)
MT4 [4] = assay: Toxicity was determined by evaluation of cluster morphology and reclustering properties in mock infected MT-4 cells at 0.2 uM concentration; format: cell-based; conditions: human, mt4, 0.2 µM
MT4 [5] = assay: Protection was determined by evaluation of cluster morphology and reclustering properties in […] MT-4 cells at 5 uM concentration.; format: functional, Homo sapiens
In short: (§1)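 MT4 cells infected with HIV (300 CCID50/well) were seeded at 2.5×10^5 cells/mL with compound at 125, 5, 0.2, 0.008 or 0.00032 µM and kept 5 days at 37 °C. Clusters were scored microscopically, dispersed by pipetting, and reclustering assessed after 4 h at 37 °C. Scoring: +++ >90% protection.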

MT4 [6] = assay: Protection was determined by evaluation of cluster morphology and reclustering properties in […] MT-4 cells at 0.2 uM concentration; Range is 10-40; format: functional, Homo sapiens; in short: as §1
[7] = Therapeutic index (Ratio = ID50/ED50).
MT4 [8] = assay: Toxicity was determined by evaluation of cluster morphology and reclustering properties in mock infected MT-4 cells at 125 uM concentration; format: cell-based; conditions: human, mt4, 125 µM
MT4 [9] = assay: Toxicity was determined by evaluation of cluster morphology and reclustering properties in mock infected MT-4 cells at 5 uM concentration; format: cell-based; conditions: human, mt4, 5 µM
In short: (§2)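 Mock-infected MT4 cells were seeded at 2.5×10^5 cells/mL with compound at 125–0.00032 µM and cultured 5 days at 37 °C. Cluster morphology was scored microscopically, then cells were dispersed by pipetting and reclustering read after 4 h. Scoring: ++ >90%, + 10–40%, − <10% toxicity.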

MT4 [10] = assay: Toxicity was determined by evaluation of cluster morphology and reclustering properties in mock infected MT-4 cells at 125 uM concentration; Range is 10-40; format: cell-based; conditions: human, mt4, 125 µM; in short: as §2
MT4 [11] = assay: Protection was determined by evaluation of cluster morphology and reclustering properties in […] at 5 uM concentration; Range is 40-60; format: functional, Homo sapiens
MT4 [12] = assay: Protection was determined by evaluation of cluster morphology and reclustering properties in mock infected MT-4 cells at 125 uM concentration; format: functional, Homo sapiens; conditions: in the assay text read “HIV infected” for “mock infected”; in short: as §1
MT4 [13] = assay: Protection was determined by evaluation of cluster morphology and reclustering properties in […] MT-4 cells at 0.2 uM concentration; format: functional, Homo sapiens
MT4 [14] = assay: Protection was determined by evaluation of cluster morphology and reclustering properties in mock infected MT-4 cells at 125 uM concentration; Range is 10-40; format: functional, Homo sapiens; conditions: in the assay text read “HIV infected” for “mock infected”; in short: as §1
MT4 [15] = assay: Toxicity was determined by evaluation of cluster morphology and reclustering properties in mock infected MT-4 cells at 5 uM concentration; Range is 10-40; format: cell-based; conditions: human, mt4, 5 µM
MT4 [16] = assay: Protection was determined by evaluation of cluster morphology and reclustering properties in […] MT-4 cells at 125 uM concentration; Range is 40-60; format: functional, Homo sapiens
MT4 [17] = assay: Protection was determined by evaluation of cluster morphology and reclustering properties in […] MT-4 cells at 0.00032 uM concentration; Range is 10-40; format: functional, Homo sapiens; in short: as §1
MT4 [18] = assay: Toxicity was determined by evaluation of cluster morphology and reclustering properties in mock infected MT-4 cells at 0.00032 uM concentration; format: cell-based; conditions: human, mt4, 0.00032 µM; in short: as §2
MT4 [19] = assay: Protection was determined by evaluation of cluster morphology and reclustering properties in […] MT-4 cells at 0.008 uM concentration; Range is 10-40; format: functional, Homo sapiens; in short: as §1
MT4 [20] = assay: Toxicity was determined by evaluation of cluster morphology and reclustering properties in mock infected MT-4 cells at 0.008 uM concentration; Range is 10-40; format: cell-based; conditions: human, mt4, 0.008 µM; in short: as §2
MT4 [21] = assay: Protection was determined by evaluation of cluster morphology and reclustering properties in […] MT-4 cells at 0.00032 uM concentration; format: functional, Homo sapiens; in short: as §1
MT4 [22] = assay: Toxicity was determined by evaluation of cluster morphology and reclustering properties in mock infected MT-4 cells at 0.2 uM concentration; Range is 10-40; format: cell-based; conditions: human, mt4, 0.2 µM; in short: as §2
MT4 [23] = assay: Protection was determined by evaluation of cluster morphology and reclustering properties in […] at 0.008 uM concentration; Range is 40-60; format: functional, Homo sapiens; in short: as §1
MT4 [24] = assay: Toxicity was determined by evaluation of cluster morphology and reclustering properties in mock infected MT-4 cells at 0.008 uM concentration; format: cell-based; conditions: human, mt4, 0.008 µM; in short: as §2
MT4 [25] = assay: Protection was determined by evaluation of cluster morphology and reclustering properties in […] MT-4 cells at 0.2 uM concentration; Range is 40-60; format: functional, Homo sapiens; in short: as §1
MT4 [26] = assay: Protection was determined by evaluation of cluster morphology and reclustering properties in […] MT-4 cells at 5 uM concentration; Range is 10-40; format: functional, Homo sapiens; in short: as §1

Structure (SMILES)	IC50 (ATH-8 cell line [2]) [µM]	EC50 (ATH-8 cell line [3]) [µM]	Toxicity (MT4 [4]) [%]	Protection (MT4 [5]) [%]	selectivity ratio [7]	Toxicity (MT4 [8]) [%]	Toxicity (MT4 [9]) [%]	Protection (MT4 [13]) [%]	also measured
Cc1cn([C@H]2CC[C@@H](CO)O2)c(=O)[nH]c1=O	> 2000	100	< 10	>90	> 20	< 10	< 10	–	Protection (MT4 [1]): <10%; Protection (MT4 [6]): 10%
Cc1cn([C@H]2C[C@H](N=[N+]=[N-])[C@@H](CO)O2)c(=O)nc1N	> 100	> 100	< 10	–	–	–	< 10	–	Toxicity (MT4 [10]): 10%; Protection (MT4 [11]): 40%; Protection (MT4 [6]): 10%; Protection (MT4 [12]): >90%
CCc1cn(C2CC(F)C(CO)O2)c(=O)[nH]c1=O (stereo not given)	> 500	> 500	< 10	<10	–	< 10	< 10	<10	Protection (MT4 [14]): 10%
Nc1ccn([C@H]2C[C@H](O)[C@@H](CO)O2)c(=O)n1 [DOXECITINE]	> 100	> 100	< 10	<10	–	> 90	–	<10	Protection (MT4 [1]): <10%; Toxicity (MT4 [15]): 10%
NCC1C=CC(n2ccc(N)nc2=O)O1 (stereo not given)	> 500	260	< 10	<10	> 1.9	–	< 10	<10	Toxicity (MT4 [10]): 10%; Protection (MT4 [16]): 40%
Cc1cn([C@H]2C[C@H](F)[C@@H](CO)O2)c(=O)[nH]c1=O [ALOVUDINE]	15	1.4	> 90	–	10	> 90	> 90	–	Protection (MT4 [17]): 10%; Toxicity (MT4 [18]): < 10%; Protection (MT4 [19]): 10%; Toxicity (MT4 [20]): 10%
Nc1ccn(C2CC3OCC3O2)c(=O)n1 (stereo not given)	> 500	400	< 10	<10	> 1.2	< 10	< 10	<10	Protection (MT4 [14]): 10%
Cc1cn(C2CC(SCCO)C(CO)O2)c(=O)[nH]c1=O (stereo not given)	> 100	> 100	< 10	<10	–	–	< 10	<10	Toxicity (MT4 [10]): 10%; Protection (MT4 [14]): 10%
Nc1ncnc2c1ncn2[C@H]1CC[C@@H](CO)O1	> 500	2.7	< 10	–	> 148	< 10	< 10	<10	Protection (MT4 [11]): 40%; Protection (MT4 [12]): >90%
Cc1cn([C@H]2C=C[C@@H](CO)O2)c(=O)[nH]c1=O [STAVUDINE]	110	4.1	–	–	27	> 90	> 90	>90	Protection (MT4 [19]): 10%; Protection (MT4 [21]): <10%; Toxicity (MT4 [22]): 10%
Cc1cn([C@H]2C[C@H](N=[N+]=[N-])[C@@H](CO)O2)c(=O)[nH]c1=O (stereo in doubt; 1a) [ZIDOVUDINE]	45	2.4	–	–	19	–	–	>90	Protection (MT4 [17]): 10%; Toxicity (MT4 [18]): < 10%; Protection (MT4 [23]): 40%; Toxicity (MT4 [8]; 125 µM): > 90%; Toxicity (MT4 [24]): < 10%; Toxicity (MT4 [9]; 5 µM): > 90%
Cc1cn([C@H]2C[C@H](O)[C@@H](CO)O2)c(=O)[nH]c1=O [DOXRIBTIMINE]	> 100	> 100	< 10	<10	–	< 10	< 10	<10	Protection (MT4 [16]): 40%
Nc1ccn(C2CC(F)C(CO)O2)c(=O)n1 (stereo not given)	> 250	8	–	–	> 31	> 90	> 90	–	Protection (MT4 [1]): <10%; Toxicity (MT4 [18]): < 10%; Protection (MT4 [21]): <10%; Protection (MT4 [25]): 40%; Toxicity (MT4 [24]): < 10%; Toxicity (MT4 [22]): 10%
CO[C@H]1C[C@H](n2cc(C)c(=O)[nH]c2=O)O[C@@H]1CO	88	> 100	< 10	–	< 0.9	> 90	–	<10	Protection (MT4 [1]): <10%; Toxicity (MT4 [15]): 10%; Protection (MT4 [26]): 10%
